Measured values from ChEMBL document CHEMBL3875214, “Quercetin-glutamic acid conjugate with a non-hydrolysable linker; a novel scaffold for multidrug resistance reversal agents through inhibition of P-glycoprotein” (Bioorg Med Chem, 2017).
Activity calls are given as the source filed them. No cut-off for these calls is given here.

Key:
Homo sapiens [1] = species: Homo sapiens; assay: Inhibition of P-gp in human MES-SA/Dx5 cells assessed as increase in doxorubicin accumulation at 5 uM after 30 mins by flow cytometry relative to control; assay type: cell-based
[2] = Stability in P-gp over-expressing human MES-SA/Dx5 cells assessed as reduction in quercetin release up to 100 uM by HPLC analysis; assay type: ADME, cell-based
Summary of the method: (§1)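 MES-SA or MES-SA/Dx5 cells were incubated with compound for up to 48 h (0, 24, 48 h). Cell lysates were analysed by HPLC for intact compound and for released quercetin, and half-lives were derived from these measurements.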

[3] = Inhibition of P-gp in human MES-SA/Dx5 cells assessed as potentiation of doxorubicin-induced cytotoxicity by measuring compound concentration required for reduction of doxorubicin IC50 by half after 72 hrs by MTT assay; assay type: cell-based; conditions: MES-SA/Dx5, 72 h
Homo sapiens [4] = species: Homo sapiens; assay: Inhibition of P-gp in human MES-SA/Dx5 cells assessed as potentiation of vinblastine-induced cytotoxicity by measuring fold reduction in vinblastine EC50 at 5 uM after 72 hrs by MTT assay relative to untreated control; assay type: cell-based
Summary of the method: (§2)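 MES-SA/Dx5 cells were seeded at 5×10^3 per well in complete RPMI-1640 and left 24 h at 37 °C, 5% CO2. Anticancer drug was added at 0.0001–100 µM final, with or without modulator at 5 µM (1% DMSO), for 72 h. Viability was read by MTT at 570 nm and survival % was blank-corrected against 1% DMSO controls. IC50s came from survival curves. Fold reversal = IC50 untreated / IC50 with modulator. Three independent experiments were run, reported as mean ± SD.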

Homo sapiens [5] = species: Homo sapiens; assay: Activity at human P-gp expressed in membranes assessed as stimulation of P-gp ATPase activity at 100 uM after 40 mins in presence of MgATP by […] relative to control
Summary of the method: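 Human Pgp membrane, 25 µg, incubated at 37 °C with compound at 100 µM, alongside Na3VO4 (100 µM) and 0.1% DMSO solvent controls. Reaction was started with 5 mM MgATP and run 40 min at 37 °C. Leftover ATP was read as luciferase luminescence after 20 min at room temperature. Activity was taken as the luminescence drop relative to the Na3VO4 sample.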

[6] = Antioxidant activity assessed as DPPH radical scavenging activity; assay type: functional
Homo sapiens [7] = species: Homo sapiens; assay: Inhibition of P-gp in human MES-SA/Dx5 cells assessed as potentiation of paclitaxel-induced cytotoxicity by measuring fold reduction in paclitaxel EC50 at 5 uM after 72 hrs by MTT assay relative to untreated control; assay type: cell-based; summary of the method: as §2
Homo sapiens [8] = species: Homo sapiens; assay: Inhibition of P-gp in human MES-SA/Dx5 cells assessed as potentiation of actinomycin D-induced cytotoxicity by measuring fold reduction in actinomycin D EC50 at 5 uM after 72 hrs by MTT assay relative to untreated control; assay type: cell-based; summary of the method: as §2
[9] = Inhibition of P-gp in human MES-SA/Dx5 cells assessed as potentiation of actinomycin D-induced cytotoxicity by measuring compound concentration required for reduction of actinomycin D IC50 by half after 72 hrs by MTT assay; assay type: cell-based; conditions: MES-SA/Dx5, 72 h
[10] = Inhibition of P-gp in human MES-SA/Dx5 cells assessed as potentiation of vinblastine-induced cytotoxicity by measuring compound concentration required for reduction of vinblastine IC50 by half after 72 hrs by MTT assay; assay type: cell-based; conditions: MES-SA/Dx5, 72 h
[11] = Half life in P-gp over-expressing human MES-SA/Dx5 cells up to 100 uM by HPLC analysis; assay type: ADME, cell-based; summary of the method: as §1
Homo sapiens [12] = species: Homo sapiens; assay: Inhibition of P-gp in human MES-SA/Dx5 cells assessed as potentiation of doxorubicin-induced cytotoxicity by measuring fold reduction in doxorubicin EC50 at 5 uM after 72 hrs by MTT assay relative to untreated control; assay type: cell-based; summary of the method: as §2
[13] = Stability in human MES-SA cells assessed as reduction in quercetin release up to 100 uM by HPLC analysis; assay type: ADME, cell-based; summary of the method: as §1
[14] = Half life in human MES-SA cells up to 100 uM by HPLC analysis; assay type: ADME, cell-based; summary of the method: as §1
[15] = Inhibition of P-gp in human MES-SA/Dx5 cells assessed as potentiation of paclitaxel-induced cytotoxicity by measuring compound concentration required for reduction of paclitaxel IC50 by half after 72 hrs by MTT assay; assay type: cell-based; conditions: MES-SA/Dx5, 72 h

Row | SMILES | fold change (FC) (Homo sapiens [1]) | Stability [2] | EC50 [3] [nM] | fold change (FC) (Homo sapiens [4]) | fold change (FC) (Homo sapiens [5]) | Activity [6] | fold change (FC) (Homo sapiens [7]) | fold change (FC) (Homo sapiens [8]) | EC50 [9] [nM] | EC50 [10] [nM] | half-life [11] [h] | fold change (FC) (Homo sapiens [12]) | Stability [13] | half-life [14] [h] | EC50 [15] [nM]
1 | O=C(O)CC[C@H](NC(=O)COc1cc(O)c2c(=O)c(O)c(-c3ccc(O)c(O)c3)oc2c1)C(=O)O | 2.3 | Stable | 2200 | 26 | 3.1 | Active | 34.6 | 48.4 | 2300 | 2500 | 30 | 25.6 | Stable | 30 | 2100
2 | O=C(O)CC[C@H](NCCOc1cc(O)c2c(=O)c(O)c(-c3ccc(O)c(O)c3)oc2c1)C(=O)O | 2.1 | Stable | 2800 | 16.2 | 2.8 | Active | 17.3 | 20.5 | 2700 | 2400 | 56 | 22.3 | Stable | 56 | 2500
3 | O=c1c(O)c(-c2ccc(O)c(O)c2)oc2cc(O)cc(O)c12 |  |  |  | 2.75 |  | Active | 2.48 | 3.06 |  |  |  | 1.94 |  |  | 
